Usually inhibition stands for the share of the control response that was lost under treatment. The IC50 is the concentration that inhibits the measured activity by half.

This passage reports inhibition, Activity and IC50 results from ChEMBL document CHEMBL4422642, “Antiproliferative and Antimigratory Effects of a Novel YAP-TEAD Interaction Inhibitor Identified Using in Silico Molecular Docking” (J Med Chem, 2019).

Structures are written as SMILES. The source made the active and inactive calls. The calls are words filed in the database; no cut-off is given here. A value given as a limit tells only on which side of the number the result lay.

For data set [1], the system named is HeLa. The data set is described as follows: Inhibition of TEAD (unknown origin) expressed in human HeLa cells at 100 uM after 6 hrs by nanoluciferase reporter gene assay relative to control. It counts as cell-based. The procedure, abridged: (§1)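 HeLa cells stably transduced with a lentiviral 8×TEAD-element secreted nanoluciferase reporter were seeded at 2 × 10^4 cells/well and grown 48 h. They were washed and treated with compound for 2 h, washed again and re-treated for 4 h. Secreted nanoluciferase in the conditioned medium was assayed with NanoGlo; n = 3.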

Data set [2] has as its system HeLa. Put plainly: Cytotoxicity against human HeLa cells assessed as reduction in cell viability by measuring ethidium homodimer-1 uptake at 100 uM preincubated for 10 mins followed by ethidium homodimer-1 addition measured after 10 mins by fluorescence assay. It counts as cell-based. The procedure, abridged: (§2)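 Live/dead cell viability assay in HeLa cells. Maximum death was set by treating cells 10 min with 0.1% Triton-X, then 10 min with 0.4 μM ethidium homodimer-1. Fluorescence was read on a plate reader.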

The test system of data set [3] is HeLa. Put plainly: Inhibition of TEAD (unknown origin) expressed in human HeLa cells up to 150 uM after 6 hrs by nanoluciferase reporter gene assay. The data set is classed as cell-based. The procedure, abridged:
as §1

For data set [4], the system named is HeLa. Put plainly: Cytotoxicity against human HeLa cells assessed as reduction in cell viability by measuring ethidium homodimer-1 uptake up to 150 uM preincubated for 10 mins followed by ethidium homodimer-1 addition measured after 10 mins by fluorescence assay. It counts as cell-based. The method, boiled down: as §2
The target in data set [5] is T1, Transcriptional enhancer factor TEF-1 (Homo sapiens, UniProt P28347). The data set is described as follows: Inhibition of human HEK293 cell lysate derived YAP interaction with recombinant GST-tagged human TEAD1 (194 to 411 residues) expressed in Escherichia coli soluBL21 at 200 uM after 18 hrs by Western blot analysis. The data set is classed as subcellular. The method, boiled down: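 GST–TEAD1 (about 5 μg) immobilized on glutathione resin beads, incubated with HEK293 whole-cell lysate containing endogenous YAP at 4 °C for 18 h. Resin washed; bound proteins eluted by boiling in Laemmli buffer. YAP and GST quantified by Western blot (anti-YAP, anti-GST); n = 2.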

Data set [6] deals with T1, Transcriptional enhancer factor TEF-1. Put plainly: Inhibition of GFP-tagged YAP1 (unknown origin) interaction with myc-tagged human TEAD1 expressed in human HeLa cells by measuring GFP-Trap at 200 uM incubated for 30 mins with myc-tagged human TEAD1 lysate followed by GFP-tagged YAP1 lysate addition measured after 30 mins by Western blot based immunoprecipitation assay. The data set is classed as cell-based. The procedure, abridged:
(§3)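 Myc-TEAD1 and GFP-YAP1 were expressed separately in transfected HeLa cells, and pooled cytosolic plus nuclear extracts were prepared. The myc-TEAD extract was incubated 30 min on ice with 200 μM compound, then an equal volume of GFP-YAP lysate was added for another 30 min. Complexes were pulled down with GFP-Trap or Myc-Trap beads and quantified by Western blot; n = 3.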
(Immunoblotting shows a protein as a band on a membrane.)

Data set [7] shares this target. Put plainly: Inhibition of GFP-tagged YAP1 (unknown origin) interaction with myc-tagged human TEAD1 expressed in human HeLa cells by measuring myc-TRAP at 200 uM incubated for 30 mins with myc-tagged human TEAD1 lysate followed by GFP-tagged YAP1 lysate addition measured after 30 mins by Western blot based immunoprecipitation assay. It counts as cell-based. The procedure, abridged: as §3

Data set [8] has the same target. Put plainly: Inhibition of NL-tagged YAP (unknown origin) interaction with myc-tagged human TEAD1 preincubated for 1 hr followed by NL-tagged YAP addition by NanoGlo assay. The method, boiled down: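 Myc-TEAD1 from transfected HeLa lysate was captured with anti-myc antibody on protein-G-coated 96-well plates. Wells were pretreated with compound in PBS for 1 h at 4 °C, then co-incubated with lysate from HeLa cells expressing YAP–nanoluciferase. After four PBS washes, bound YAP–NL was read with NanoGlo.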

Data set [9] has as its system HeLa. The data set is described as follows: Inhibition of TEAD in human HeLa cells assessed as reduction in CCN1 m-RNA expression incubated for 2 hrs followed by compound wash out and re-treatment for 4 hrs by NanoGlo assay. It counts as cell-based.
Data set [10] has as its system HeLa. Put plainly: Inhibition of TEAD in human HeLa cells assessed as reduction in CTGF m-RNA expression incubated for 2 hrs followed by compound wash out and re-treatment for 4 hrs by NanoGlo assay. It counts as cell-based.
For data set [11], the species on record is Rattus norvegicus. The data set is described as follows: Inhibition of TEAD in rat VSMC assessed as reduction in CCN1 m-RNA expression incubated for 2 hrs followed by compound wash out and re-treatment for 4 hrs by NanoGlo assay.
For data set [12], the species on record is Rattus norvegicus. The data set is described as follows: Inhibition of TEAD in rat VSMC assessed as reduction in CTGF m-RNA expression incubated for 2 hrs followed by compound wash out and re-treatment for 4 hrs by NanoGlo assay.
For data set [13], the system named is HeLa. Put plainly: Inhibition of TNT1 m-RNA expression in human HeLa cells up to 80 uM incubated for 2 hrs followed by compound wash out and re-treatment for 4 hrs by NanoGlo assay. It counts as functional, cell-based.
Data set [14] concerns VSMC. The data set is described as follows: Inhibition of TNT1 m-RNA expression in rat VSMC up to 80 uM incubated for 2 hrs followed by compound wash out and re-treatment for 4 hrs by NanoGlo assay. It counts as functional, cell-based.
For data set [15], the system named is HeLa. The data set is described as follows: Inhibition of 36B4 m-RNA expression in human HeLa cells up to 80 uM incubated for 2 hrs followed by compound wash out and re-treatment for 4 hrs by NanoGlo assay. It counts as functional, cell-based.
Data set [16] relates to VSMC. Put plainly: Inhibition of 36B4 m-RNA expression in rat VSMC up to 80 uM incubated for 2 hrs followed by compound wash out and re-treatment for 4 hrs by NanoGlo assay. The data set is classed as functional, cell-based.
In data set [17] the test system is VSMC. The data set is described as follows: Antiproliferative activity against rat VSMC assessed as reduction in EdU incorporation after 24 hrs by Hoechst 33342 staining-based fluorescence assay. The data set is classed as functional, cell-based. The method, boiled down:
(§4)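 Click-iT EdU assay. Cells were treated with compound for 24 h total, with 10 μM EdU present for the final labeling period. Cells were then fixed in 4% formaldehyde, stained for EdU and counterstained with Hoechst 33342 for 20 min. EdU-positive nuclei were counted in at least three fields per well; n = 4.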

In data set [18] the test system is HeLa. Put plainly: Antiproliferative activity against human HeLa cells assessed as reduction in EdU incorporation after 24 hrs by Hoechst 33342 staining-based fluorescence assay. The data set is classed as functional, cell-based. The method, boiled down: as §4
Data set [19] has as its system VSMC. The data set is described as follows: Antimigratory activity in rat VSMC incubated for overnight followed by media replacement and measured every hour for 24 hrs by phase contrast microscopic analysis. The data set is classed as functional, cell-based. The procedure, abridged: (§5)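 IncuCyte real-time scratch wound assay. Cells were seeded in 96-well plates and grown 36 h, then pretreated overnight with compound. Wells were scratched and the medium was replaced with compound-containing medium. Phase-contrast images of the wound were taken hourly for 24 h and relative wound confluence was calculated; n = 4.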

In data set [20] the test system is HeLa. Put plainly: Antimigratory activity in human HeLa cells incubated for overnight followed by media replacement and measured every hour for 24 hrs by phase contrast microscopic analysis. It counts as functional, cell-based. The method, boiled down:
as §5

Data set [21] concerns HeLa. Put plainly: Cytotoxicity against human HeLa cells assessed as reduction in cell viability by measuring ethidium homodimer-1 uptake at 60 uM preincubated for 10 mins followed by ethidium homodimer-1 addition measured after 10 mins by fluorescence assay. The data set is classed as cell-based. The method, boiled down: as §2
The nature of data set [22]: Inhibition of TEAD (unknown origin) expressed in human HeLa cells after 6 hrs by nanoluciferase reporter gene assay. The data set is classed as cell-based. The method, boiled down: as §1
In general terms: In a reporter assay the amount or activity of a reporter protein is the signal.

T1 sequence (P28347 whole entry, the tested form may be a part): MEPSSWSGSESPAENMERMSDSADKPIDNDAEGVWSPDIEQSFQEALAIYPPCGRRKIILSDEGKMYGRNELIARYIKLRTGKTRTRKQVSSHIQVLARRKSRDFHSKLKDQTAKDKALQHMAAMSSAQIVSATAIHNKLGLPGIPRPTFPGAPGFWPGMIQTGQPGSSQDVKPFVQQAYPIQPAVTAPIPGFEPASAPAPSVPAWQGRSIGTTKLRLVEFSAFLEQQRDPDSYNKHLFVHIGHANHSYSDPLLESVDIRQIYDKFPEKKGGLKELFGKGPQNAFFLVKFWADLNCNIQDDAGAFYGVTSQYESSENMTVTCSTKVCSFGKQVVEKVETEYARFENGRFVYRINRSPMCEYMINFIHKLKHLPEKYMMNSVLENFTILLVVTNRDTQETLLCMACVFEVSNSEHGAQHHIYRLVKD

Turning to `O=C(NCCn1ncc2c(N3CCN(c4ncccn4)CC3)ncnc21)C12CC3CC(CC(C3)C1)C2`, the inhibition in the data set on HeLa [1] is over 60%. In addition, in the data set on HeLa [2], the Activity result is on record as “Non-Toxic”.
`O=C(O)c1ccco1`: the inhibition entry in the data set with HeLa [3] is “inactive”. Besides, in the data set with HeLa [4], the Activity entry was “Non-Toxic”.
On to `Cc1ccc2c(c1)c1c3n2CCN(C[C@H](O)CN2CCN(C(=O)c4ccco4)CC2)[C@@H]3CCC1`, for which the inhibition in the data set with HeLa [1] was over 60%; in [8], “Dose-dependent effect”; with HeLa [9], “Dose-dependent effect”; with HeLa [10] it was “Dose-dependent effect”; in the data set filed under Rattus norvegicus [11], “Dose-dependent effect”; in the data set filed under Rattus norvegicus [12], “Dose-dependent effect”. Moreover, the Activity result was “Non-Toxic” in the data set with HeLa [2]; “Dose-dependent effect” in the data set with VSMC [17]; “Dose-dependent effect” in the data set with HeLa [18]; “Dose-dependent effect” in the data set with VSMC [19]; “Dose-dependent effect” with HeLa [20]; “Non-Toxic” in the data set with HeLa [21]. In addition, the inhibition entry in data set [5], in [6] and in data set [7] was “Active” throughout. For the same compound, the inhibition entry in the data set on HeLa [13], in the data set with VSMC [14], in the data set on HeLa [15] and in the data set on VSMC [16] was “inactive” in each case. Further, the IC50 in [22] is 110 µM.
Regarding `OCC(O)CN1CCNCC1` (stereo not given), the inhibition result in the data set with HeLa [3] is “inactive”. In addition, the Activity result with HeLa [4] was “Non-Toxic”.
In the data set on HeLa [1], `COc1ccc2nc(NC3=NCN(Cc4ccco4)CN3)nc(C)c2c1` yielded an inhibition of over 60%. Also, in the data set on HeLa [2], the Activity result is “Non-Toxic”.
On the same counts, the results for `CCc1nc(C)nc(Oc2ccc(OCCOc3ccc(C)cc3C)nn2)n1` are over 60% and “Non-Toxic”.
